Measurements from BindingDB's records for doi:10.1021/jm020334u (Roche Discovery Welwyn, 2003).

Target: Polymerase acidic protein (Influenza A virus (strain A/Puerto Rico/8/1934 H1N1), UniProt P03433)
Experiment: Inhibitory concentration against cap-dependent endonuclease activity of influenza virus RNP
Method in brief: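 Gel-based cap-dependent endonuclease assay. 1 nM influenza RNP was incubated with 0.1 nM cap-labeled 20-mer G20 RNA in 50 mM Tris-HCl pH 8 with 1 mM MgCl₂, 20 mM KCl, 1 U/μL RNase inhibitor and 0.3% Triton X-100, for 5 min at 31 °C. Cleavage products were resolved on polyacrylamide gels and quantified by phosphorimager. IC50 came from dose–response curves.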

| Compound | IC50 [µM] |
| --- | --- |
| CC(C)C=c1[nH]c(=Cc2ccc(F)cc2)c(=O)[nH]c1=O [3-(4-fluorobenzylidene)-5-isobutylpyrazine-2,6(1H,3H)-dione] | > 365 |
| COCOn1c(=O)c(=CC(C)C)[nH]c(=CC(C)C)c1=O [(3Z)-5-isobutyl-1-(methoxymethoxy)-3-(2-methylpropylidene)pyrazine-2,6(1H,3H)-dione] | > 355 |
